# Results as given in ChEMBL document CHEMBL4145453, “Synthesis, physicochemical properties, and biological activity of bile acids 3-glucuronides: Novel insights into bile acid signalling and detoxification” (Eur J Med Chem, 2018).
# What was measured:
# albumin = albumin (Bos taurus, UniProt P02769); assay: Binding affinity to bovine serum albumin at 10 uM after 24 hrs by equilibrium dialysis method; assay type: ADME; conditions: cattle, read-out: PB (converted)
# [1] = Octanol-HCl distribution coefficient, log P of the compound at pH 1 at 1 uM after 24 hrs by shake flask method; assay type: physicochemical
# Outline: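 Shake-flask method, 1 µM bile acid in mutually pre-saturated 1-octanol/DPBS pH 7.4 or 1-octanol/HCl pH 1.0 (50:50). Equilibrated 24 h with stirring at r.t., then centrifuged. Aqueous-phase concentration before and after partition measured by HPLC-ESI-MS/MS.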
# [2] = Solubility of the compound in pH 7.4 PBS buffer at 300 uM after 24 hrs by HPLC-ESI-MS analysis; assay type: physicochemical
# Outline: (§1)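 Dried 1 mM stock (300 µL) was redissolved in 1 mL PBS pH 7.4 or acid solution pH 1.0 (nominal about 300 µM). Stirred 24 h at r.t., centrifuged, diluted 1:100 or 1:10, then quantified by HPLC-ESI-MS/MS in MRM mode against a 6-point calibration (0.01–10 µM).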
# [3] = Solubility of the compound in pH 1 HCl solution at 300 uM after 24 hrs by HPLC-ESI-MS analysis; assay type: physicochemical; outline: as §1
# [4] = molecular target: T1, Bile acid receptor (Homo sapiens) (UniProt Q96RI1); assay: Agonist activity at GST-tagged FXR-LBD (unknown origin) assessed as biotin-labeled SRC-1 recruitment after 30 mins by Alpha Screen assay relative to CDCA
# T1 sequence (whole entry): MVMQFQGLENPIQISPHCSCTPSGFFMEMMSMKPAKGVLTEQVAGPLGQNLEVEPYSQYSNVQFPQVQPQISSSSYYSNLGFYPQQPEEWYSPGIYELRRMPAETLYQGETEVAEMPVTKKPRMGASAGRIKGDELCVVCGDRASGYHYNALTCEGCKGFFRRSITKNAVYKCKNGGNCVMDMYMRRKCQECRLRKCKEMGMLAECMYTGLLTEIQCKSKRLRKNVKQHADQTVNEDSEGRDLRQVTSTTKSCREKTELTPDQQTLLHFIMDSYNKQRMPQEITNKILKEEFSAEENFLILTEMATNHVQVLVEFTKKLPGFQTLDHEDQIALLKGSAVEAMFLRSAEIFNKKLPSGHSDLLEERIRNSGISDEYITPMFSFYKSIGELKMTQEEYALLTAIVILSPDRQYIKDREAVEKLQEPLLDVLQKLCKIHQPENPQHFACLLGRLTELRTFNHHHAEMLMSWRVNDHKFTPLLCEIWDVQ
# Outline: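 GST-FXR-LBD (10 nM) with biotinylated SRC-1 peptide (30 nM), anti-GST acceptor and streptavidin donor beads; buffer 50 mM Tris pH 7.4, 50 mM KCl, 0.1% BSA, 1 mM DTT. Compound in DMSO, 30 min r.t., then beads 4 h dark r.t.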
# Bile acid receptor = molecular target: T2, Bile acid receptor (Homo sapiens, UniProt Q96RI1); assay: Agonist activity at GST-tagged FXR-LBD (unknown origin) assessed as biotin-labeled SRC-1 recruitment after 30 mins by Alpha Screen assay
# T2 sequence (Q96RI1 whole entry): T1 sequence (whole entry)
# Sequence of albumin (P02769 whole entry): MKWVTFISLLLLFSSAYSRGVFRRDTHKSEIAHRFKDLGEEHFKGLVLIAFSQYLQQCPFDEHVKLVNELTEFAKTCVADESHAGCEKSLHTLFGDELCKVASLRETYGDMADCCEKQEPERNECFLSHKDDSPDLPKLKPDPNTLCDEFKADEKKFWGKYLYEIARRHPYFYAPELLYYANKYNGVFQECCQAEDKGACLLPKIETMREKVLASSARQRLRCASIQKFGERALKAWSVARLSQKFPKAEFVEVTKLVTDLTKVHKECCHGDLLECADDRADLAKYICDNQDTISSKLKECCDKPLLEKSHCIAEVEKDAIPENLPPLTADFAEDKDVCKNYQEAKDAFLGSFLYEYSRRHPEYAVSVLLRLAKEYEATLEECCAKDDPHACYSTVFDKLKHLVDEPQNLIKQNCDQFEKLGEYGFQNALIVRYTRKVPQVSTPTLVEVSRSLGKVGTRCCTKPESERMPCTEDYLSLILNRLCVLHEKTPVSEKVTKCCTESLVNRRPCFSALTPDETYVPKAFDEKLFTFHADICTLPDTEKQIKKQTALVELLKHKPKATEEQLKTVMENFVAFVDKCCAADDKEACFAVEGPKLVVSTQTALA
Compound,"fraction unbound at 24 h, 10 µM (albumin)","logD at 24 h, 1 µM [1]","solubility at 24 h, 300 µM [2] [µM]","solubility at 24 h, 300 µM [3] [µM]",Efficacy [4] [%],EC50 (Bile acid receptor) [µM]
C[C@H](CCC(=O)O)[C@H]1CC[C@H]2[C@@H]3[C@H](O)C[C@@H]4C[C@H](O)CC[C@]4(C)[C@H]3CC[C@]12C [CHENODIOL],0.015,2.5,282,33,–,–
C[C@H](CCC(=O)O)[C@H]1CC[C@H]2[C@@H]3CC[C@@H]4C[C@H](O)CC[C@]4(C)[C@H]3C[C@H](O)[C@]12C [DEOXYCHOLIC ACID],–,–,–,–,7,45
